NR2E3 ag-1: human photoreceptor-specific nuclear receptor agonism. inhibition of corepressor binding, % at 3.98 µM. CHO-S Gal4-NCOR/VP16-NR2E3 two-hybrid, luciferase. Q9Y5X4. actives 0.35% (n = 360,000);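 active = inhibition above the mean of all tested compounds plus 3 SD, cut at about 70% in these data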;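 note: 0% = DMSO with NR2E3 transfected cells and 100% = cells lacking NR2E3 construct; higher means lower luciferase signal from less NR2E3 corepressor binding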
Target sequence (Q9Y5X4 whole entry, looked up, the tested form may be a part): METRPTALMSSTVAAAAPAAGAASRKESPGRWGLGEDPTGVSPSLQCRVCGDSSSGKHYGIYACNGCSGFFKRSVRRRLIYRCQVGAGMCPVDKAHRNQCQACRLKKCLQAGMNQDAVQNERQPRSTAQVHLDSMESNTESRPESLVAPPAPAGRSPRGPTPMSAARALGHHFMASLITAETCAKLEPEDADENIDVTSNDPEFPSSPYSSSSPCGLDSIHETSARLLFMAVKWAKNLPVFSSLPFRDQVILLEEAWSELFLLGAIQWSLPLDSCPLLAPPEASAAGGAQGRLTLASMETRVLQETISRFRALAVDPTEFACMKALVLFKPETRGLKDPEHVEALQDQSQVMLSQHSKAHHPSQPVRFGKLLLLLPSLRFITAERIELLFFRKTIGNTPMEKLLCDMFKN
GalR3 antag: antagonists of human GalR3. O60755. HEK293 GalR3-CNG cAMP membrane potential fluorescence; galR3 body fused to GalR1 C-terminus. inhibition, % at 3 µM. actives 0.44% (n = 360,000). AID 651719;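 active = inhibition above the screen-wide average plus 3 SD, cut at about 13% in these data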;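 note: forskolin and galanin both at EC90 stimulate the cells; cAMP rise reported by CNG channel membrane potential dye signal; 0% = forskolin plus galanin with DMSO and 100% = forskolin alone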
Target sequence (O60755 1-299 limits assumed): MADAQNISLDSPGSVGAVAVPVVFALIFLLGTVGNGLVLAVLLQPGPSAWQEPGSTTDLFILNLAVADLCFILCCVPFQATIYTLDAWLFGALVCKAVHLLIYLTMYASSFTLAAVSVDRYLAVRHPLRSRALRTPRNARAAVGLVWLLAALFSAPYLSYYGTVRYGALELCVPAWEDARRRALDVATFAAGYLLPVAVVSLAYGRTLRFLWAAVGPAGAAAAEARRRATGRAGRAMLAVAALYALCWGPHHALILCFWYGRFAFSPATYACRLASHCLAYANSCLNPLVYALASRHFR
NR2E3 ag-2: activates human photoreceptor nuclear receptor NR2E3; Q9Y5X4; GST-NR2E3/biotin-RetCOR TR-FRET, 1536-well; inhibition of corepressor binding, % at 4.78 µM; actives 0.12% (n = 320,000); AID 2300;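 active = percent inhibition above the cutoff of mean plus 3 SD of all tested compounds, set per screening campaign, cut at about 20% in these data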;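 note: 0% = DMSO wells and 100% = biotin wells as full block of FRET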
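System: GST-NR2E3 and biotin-RetCOR proteins; probe or stimulus: 7 nM biotin-RetCOR; doses: compound at 4.8 µM, single dose; schedule: Compound–protein incubation for 5 h at 4 °C; detection: time-resolved FRET; read-out: percent inhibition; controls: biotin wells as high control, 0.6% DMSO wells as low control; format: 1536-well plates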
FXN GAA850 act: activators of GAA850 frataxin (FXN) promoter; HEK293 lucGAA850 FXN promoter luciferase reporter, 24 h; percent of 10 µM SAHA response; activation, % at 6 µM; actives 0.56% (n = 360,000); AID 540364;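 active = activation above the average of all compounds screened plus 3 SD, cutoff fixed separately per campaign, cut at about 7.5% in these data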;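 note: 0% = DMSO wells and 100% = 10 µM SAHA wells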
V-ATPase pHluor: alters yeast V-ATPase proton transport; S. cerevisiae, pHLuorin cytosolic pH fluorescence; response, % at 10 µM; actives 0.37% (n = 350,000); in the data active = response mostly above about 7.3%, no sharp cut-off; inactive = mostly below about 5.4%; note: actives read high
Env fusion inh: blocks HIV Env-driven cell-cell fusion; HeLa-JRFL Env/CEM21 cell fusion, luciferase; inhibition, % at 12.3 µM; actives 1.1% (n = 360,000);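 active = mean replicate inhibition score of at least 50 and every replicate individually at or above 50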;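 note: 0% = plate neutral controls and 100% = maraviroc near 300 nM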
NR2E3 ag conf: NR2E3 agonism confirmed in two-hybrid assay. shares compounds with NR2E3 ag-1. CHO-S mammalian two-hybrid NR2E3-NCOR, luciferase luminescence. inhibition, % at 3.98 µM. actives 51% (n = 2,300);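 active = average inhibition above a cutoff equal to the mean inhibition of all tested compounds plus one SD, cut at about 70% in these data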;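 note: 0% = DMSO in NR2E3 cells and 100% = DMSO in cells lacking NR2E3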
GAL4-VP16 luc: GAL4-VP16 reporter inhibition in NR2E3 agonist counterscreen; shares compounds with NR2E3 ag-1; CHO-S GAL4-VP16 luciferase reporter, luminescence; inhibition, % at 3.98 µM; actives 29% (n = 2,300);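 active = mean inhibition above a cutoff equal to the average over all tested compounds plus one standard deviation, cut at about 70% in these data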;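 note: luciferase from a UAS reporter driven by GAL4-VP16 transactivation; 0% = DMSO with VP16-transfected cells and 100% = DMSO with cells lacking VP16; higher means less reporter light so more repression of VP16 activity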
An asterisk follows results filed as active; i = inactive; . = not tested or not shown; [ ] = another dose, or the depositor's remark. Most compounds without a hit are left out; they make up all but 2.2% or so of the library.

SMILES	NR2E3 ag-1	GalR3 antag	NR2E3 ag-2	FXN GAA850 act	V-ATPase pHluor	Env fusion inh	NR2E3 ag conf	GAL4-VP16 luc
O=C(C[C@H]1CC[C@@H](NC(=O)C2CC2)[C@@H](CO)O1)Nc1nccs1	.	.	.	.	.	10[16.7 µM]	.	.
Oc1ccccc1/C=N/NC(=S)NC1CC2CCC1C2 (stereo not given)	48	0	3	5	1	-23	-164	-101
COc1ccc(NC(=O)Nc2cccc3c2O[C@H](CN(C)C(=O)Nc2ccccc2)[C@@H](C)CN([C@@H](C)CO)C3=O)cc1	.	.	.	.	.	3[16.7 µM]	.	.
COc1ccccc1NC(=O)N[C@H]1CC[C@H](CCNS(=O)(=O)c2ccccc2)O[C@H]1CO	.	.	.	.	.	3[16.7 µM]	.	.
Cc1cnc(NC(=O)CN2CCN(c3ccccn3)CC2)s1	64	-1	0	-2	0	i	94*	16
CCC(=O)N[C@@H]1C=C[C@H](CC(=O)NCCN2CCCCC2)O[C@@H]1CO	.	.	.	.	.	-13[16.7 µM]	.	.
CCCC(=O)Nc1ccc2c(c1)OC[C@H](C)N(Cc1ccncc1)C[C@@H](C)[C@H](OC)CN(C)C2=O	.	.	.	.	.	6[16.7 µM]	.	.
CN(CC(=O)NCc1ccc(F)cc1)CC(=O)Nc1ccc(Cl)c(C(F)(F)F)c1	94*	-2	1	1	2	40	53	49
C[C@@H]1CCCCO[C@@H](CN(C)C(=O)c2ccncc2)[C@H](C)CN([C@@H](C)CO)C(=O)c2cc(NS(=O)(=O)c3ccc(F)cc3)ccc2O1	.	.	.	.	.	1[16.7 µM]	.	.
C[C@@H]1CN([C@@H](C)CO)S(=O)(=O)c2ccc(C#CC3CC3)cc2O[C@H]1CN(C)C(=O)C1CCC1	.	.	.	.	.	20[16.7 µM]	.	.
CN(C)CC(=O)N[C@H]1CC[C@H](CC(=O)NCc2ccc(Cl)cc2)O[C@@H]1CO	.	.	.	.	.	-11[16.7 µM]	.	.
COC(=O)C[C@H]1CC[C@H]2[C@H](COc3ccc(NC(=O)c4cc(F)cc(F)c4)cc3C(=O)N2C)O1	.	.	.	.	.	6[16.7 µM]	.	.
O=C(NC(Nc1nc2ccc([N+](=O)[O-])cc2s1)(C(F)(F)F)C(F)(F)F)c1ccccc1Cl	98*	7	6	-13	-2	25	97*	90*
COc1cnc(-c2ccccn2)nc1Oc1cccc(Cl)c1	62	-1	1	1	1	-12	15	3
Cc1cc(C2=NNC(=NC3CC3)SC2)c(C)n1-c1ccccc1F	94*	-1	1	-16	-2	56*	89*	91*
CC(C)NC(=O)N(C)C[C@@H]1Oc2cc(C#CC(C)(C)O)ccc2S(=O)(=O)N([C@H](C)CO)C[C@@H]1C	.	.	.	.	.	-12[16.7 µM]	.	.
CSc1ccc(CN(C)C(=O)c2ccc(S(=O)(=O)Nc3ccccc3)cc2)cc1	51	2	-3	0	-2	24	-5	13
c1ccc(CNc2nc(NCCc3ccncc3)c3sccc3n2)cc1	81*	-8	.	0	.	26	52	55
C#Cc1cccc(Nc2nc(NCc3ccccc3)nc3ccsc23)c1	61	-3	.	3	.	15	84*	44
COc1ccccc1NC(=O)Nc1ccc2c(c1)C(=O)N(C)C[C@H](OC)[C@@H](C)CN[C@H](C)CO2	.	.	.	.	.	3[16.7 µM]	.	.
CC(C)(C)C(=O)Nc1ccc(NC(=O)c2ccco2)nc1	88*	-8	2	-13	2	63*	65	40
CN(CC(=O)Nc1ccc(Cl)c(C(F)(F)F)c1)C(=O)c1ccc(N2CCOCC2)c([N+](=O)[O-])c1	63	-3	-1	1	-2	2	63	59
COc1ccc(CCNC(=O)c2cc3ccc(Cl)cc3nc2N)cc1	90*	.	.	.	.	.	90*	77*
COc1ccc(C)cc1NS(=O)(=O)c1ccc(-c2cnc(C3CC3)o2)cc1	103*	8	-1	-2	0	-270	57	59
CCCCC(CC)CO (stereo not given)	-12	-2	.	0	3	.	.	.
SMILES	NR2E3 ag-1	GalR3 antag	NR2E3 ag-2	FXN GAA850 act	V-ATPase pHluor	Env fusion inh	NR2E3 ag conf	GAL4-VP16 luc
CN(C)CC(=O)Nc1ccc2c(c1)[C@H]1C[C@@H](CC(=O)N3CCCCC3)O[C@@H](CO)[C@H]1O2	.	.	.	.	.	0[16.7 µM]	.	.
C[C@@H]1CN([C@@H](C)CO)C(=O)c2cccc(NS(=O)(=O)c3ccc(Cl)cc3)c2O[C@@H]1CN(C)S(=O)(=O)c1ccc(Cl)cc1	.	.	.	.	.	-10[16.7 µM]	.	.
COc1ccc(C(=O)/C=C2\Sc3ccccc3N2C)cc1	-153	-4	-2	6	-2	-201	.	.
Cc1ccc(NC(=O)C(C)c2cccc(C(=O)c3ccccc3)c2)cc1O (stereo not given)	65	-3	1	-2	-1	43	95*	80*
CC1CCN(S(=O)(=O)c2ccc(Oc3ccc([N+](=O)[O-])cc3)cc2)CC1	88*	-2	3	-1	1	72*	91*	76*
Nc1ncc(Br)cc1S(=O)(=O)Nc1cc(C(F)(F)F)cc(C(F)(F)F)c1	109*	-6	0	0	-1	6	101*	90*
CC[C@@H](C(=O)[C@@H](C)[C@@H](O)[C@H](C)[C@@H]1O[C@@H]([C@@H](CC)C(=O)O)CC[C@@H]1C)[C@H]1O[C@]2(C=C[C@@H](O)[C@]3(CC[C@@](C)([C@H]4CC[C@](O)(CC)[C@H](C)O4)O3)O2)[C@H](C)C[C@@H]1C	102*	0	.	-11	-3	-13	100*	84*
O=S(=O)(c1cc(F)ccc1F)N1CCN(c2ncnc3ccccc23)CC1	88*	-1	.	-2	-2	.	92*	74*
CC1C(=O)N(Cc2cn(CC3CCCCC3)nn2)CCS(=O)(=O)N1Cc1ccc(-c2ccc(Cl)cc2)cc1 (stereo not given)	59	.	.	-1	-1	.	32	34
Cc1nc(N/N=C/c2cccc(F)c2)cc(N2CCOCC2)n1	49	1	2	0	0	5	21	13
O=C(C1CCN(S(=O)(=O)c2cccnc2)CC1)N1CCN(c2ccccc2Cl)CC1	-10	0	2	2	2	.	.	.
CCOc1ccc(C(=O)O/N=C(\N)c2ccccn2)cc1	52	4	.	-10	-3	63*	-58	-126
COc1ccccc1CNc1nc(Nc2ccc(C)cc2C)c2sccc2n1	59	-11	.	-3	.	21	65	52
C[C@@H]1CCCCO[C@@H](CN(C)Cc2ccc3c(c2)OCO3)[C@H](C)CN([C@H](C)CO)C(=O)c2cc(NC(=O)Nc3ccc(F)cc3)ccc2O1	.	.	.	.	.	-11[16.7 µM]	.	.
